Avidin bead fluor: green autofluorescence of compounds with avidin beads – biophysical, 488/530 nm, flow cytometry, artefact control, profiling panel; actives 0.38% (n = 220,000); compound fluorescence 488/530 nm; active compounds read high; fluorescence (KMESF) at 10 µM; AID 1775, 2009; in the data active means fluorescence above about 47
PKD1 inh: inhibitors of human PKD1 kinase, biochemical, fluorescence polarization; Serine/threonine-protein kinase D1 (Homo sapiens), Q15139; actives 0.056% (n = 200,000); inhibition, % (test concentration not listed); PKD1 kinase fluorescence polarization assay
L major viab: Leishmania major promastigote growth inhibition, primary screen; inhibition, % at 10 µM; Leishmania major promastigotes, resazurin fluorescence viability; actives 9% (n = 200,000); AID 1063, 2008;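 further: promastigotes grown with compound for 44 hours at 28 °C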
ABCB1 inh: ABCB1 efflux pump inhibitors, primary screen, cell-based, multiplex, flow cytometry, ABCG2 counter-screen | ATP-dependent translocase ABCB1 (Homo sapiens), P08183 | CCRF-Adr cells, JC-1 efflux | inhibition, % at 6.6 µM | actives 0.067% (n = 190,000); in the data active means inhibition above about 40%;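 further: 0% = vehicle and 100% = reference inhibitor; higher value means more JC-1 retained so stronger ABCB1 efflux block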
Target sequence (P08183 whole entry, looked up): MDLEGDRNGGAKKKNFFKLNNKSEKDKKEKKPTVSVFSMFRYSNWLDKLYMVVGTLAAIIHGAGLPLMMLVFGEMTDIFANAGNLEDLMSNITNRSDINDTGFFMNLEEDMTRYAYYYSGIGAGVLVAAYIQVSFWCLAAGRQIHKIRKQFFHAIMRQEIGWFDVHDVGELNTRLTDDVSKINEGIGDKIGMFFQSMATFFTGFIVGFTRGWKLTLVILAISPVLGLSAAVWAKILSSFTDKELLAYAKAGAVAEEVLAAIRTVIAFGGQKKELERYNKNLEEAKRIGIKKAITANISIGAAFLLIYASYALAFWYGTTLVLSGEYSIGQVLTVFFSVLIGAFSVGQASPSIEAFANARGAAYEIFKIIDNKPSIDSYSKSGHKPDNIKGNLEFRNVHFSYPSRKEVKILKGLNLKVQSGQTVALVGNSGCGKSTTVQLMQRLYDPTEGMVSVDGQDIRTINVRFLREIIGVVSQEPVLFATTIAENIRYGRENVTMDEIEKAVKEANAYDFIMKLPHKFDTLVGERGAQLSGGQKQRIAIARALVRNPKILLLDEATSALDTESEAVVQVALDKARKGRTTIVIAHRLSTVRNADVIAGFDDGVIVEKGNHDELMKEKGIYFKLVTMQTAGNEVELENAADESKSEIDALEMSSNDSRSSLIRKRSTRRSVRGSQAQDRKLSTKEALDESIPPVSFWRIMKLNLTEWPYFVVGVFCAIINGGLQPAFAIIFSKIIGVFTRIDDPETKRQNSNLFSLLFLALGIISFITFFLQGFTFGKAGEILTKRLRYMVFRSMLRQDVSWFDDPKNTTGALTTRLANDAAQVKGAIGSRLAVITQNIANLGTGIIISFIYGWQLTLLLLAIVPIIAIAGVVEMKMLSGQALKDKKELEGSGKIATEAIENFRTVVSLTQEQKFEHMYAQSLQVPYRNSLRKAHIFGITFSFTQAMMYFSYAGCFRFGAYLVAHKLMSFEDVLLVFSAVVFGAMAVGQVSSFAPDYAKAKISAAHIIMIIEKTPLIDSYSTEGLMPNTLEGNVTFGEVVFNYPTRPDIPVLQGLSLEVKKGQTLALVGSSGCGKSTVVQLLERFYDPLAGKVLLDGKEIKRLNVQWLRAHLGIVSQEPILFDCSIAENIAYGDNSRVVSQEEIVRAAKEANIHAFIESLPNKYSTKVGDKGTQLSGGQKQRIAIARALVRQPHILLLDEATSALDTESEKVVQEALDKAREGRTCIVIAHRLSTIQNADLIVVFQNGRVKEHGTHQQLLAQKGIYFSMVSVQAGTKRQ
ABCG2 inh: ABCG2 efflux pump inhibitors, primary screen, multiplex with ABCB1, IgMXP3 cells, flow cytometry | AID 1325, 2008 | actives 0.1% (n = 190,000) | inhibition, % at 6.6 µM | Broad substrate specificity ATP-binding cassette transporter ABCG2 (Homo sapiens), Q9UNQ0 | JC-1 efflux;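 active means inhibition above 80%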;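 further: 0% = DMSO and 100% = nicardipine control wells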
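Read-out basis: Efflux inhibition in percent versus controls | Test system: ABCG2 IgMXP3 and barcoded ABCB1 CCRF-Adr cell mix | Quantity: 3 million cells/mL in well | Schedule: 10 min at 25 °C | Control set: Nicardipine as high control, DMSO as low control | Reagent: JC-1 as fluorescent efflux pump substrate | Signal: Flow cytometry of retained JC-1 fluorescence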
GSH fluor: compound fluorescence on glutathione beads, profiling panel, artefact control, biophysical, 488/530 nm, flow cytometry; AID 1776, 2009; actives 0.25% (n = 190,000); GSH beads flow cytometry, compound fluorescence 488/530 nm; active compounds read high; fluorescence (KMESF) at 10 µM; in the data active means fluorescence above about 89;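 further: glutathione beads carrying GST-tagged Bcl family fusion proteins plus one bare bead set; values are compound well signal with DMSO vehicle wells as background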
* = called active by the depositor; · = not tested or not shown. Many of the other results were omitted from the sample, so hits are more common in it than they were. Unless noted, no stated cut-off is given here; in the data, active means inhibition above about 50%; inactive means the rest.

SMILES	Avidin bead fluor	PKD1 inh	L major viab	ABCB1 inh	ABCG2 inh	GSH fluor
Cc1ccc2c(CC(=O)O)coc2c1	15	-10	-7	0	-1	24
Cc1ccc(-n2c(-c3ccccc3)c[n+]3c2CCC3)cc1	21	-4	98*	0	-1	13
O=C(NN=C1CCCC1)c1ccccc1OCc1ccc(Cl)cc1	·	-2	1	1	24	15
CC(C)CC(=O)NC(=S)NCCc1ccccc1	9	0	41	0	3	14
Cc1ccc(-c2cnc(SCC(=O)N3CCCc4ccccc43)n2C)cc1	8	-9	-2	1	3	46
CC(O/N=C/c1ccccc1OC(F)F)C(=O)Nc1cccc(S(=O)(=O)N2CCOCC2)c1 (stereo not given)	8	-11	51*	2	6	6
O=C(Nc1nc(-c2ccccn2)cs1)c1ncc(Cl)c(Cl)c1Cl	7	-4	101*	-6	0	31
Cc1ccc(OCC(=O)N2CC(C)OC(C)C2)c([N+](=O)[O-])n1 (stereo not given)	9	2	7	1	2	14
COc1ccccc1Oc1ccc(S(=O)(=O)N2CCCC2)cc1	21	-4	99*	0	1	22
N/C(=N\OC(=O)N1c2ccccc2Sc2ccccc21)c1ccccc1	1	-4	91*	-1	-5	5
CCOC(=O)c1cnn(-c2ncnc3sc4c(c23)CCC4)c1N	52*	4	3	1	9	23
Cc1noc(/C=C/c2ccc(-c3ccccc3Cl)o2)c1[N+](=O)[O-]	57*	1	-4	9	15	30
CCOC(=O)C1CCCN(C(=O)c2cnn3c(C(F)(F)F)cc(-c4ccccc4)nc23)C1 (stereo not given)	13	-2	52*	1	5	34
C=CCn1c(-c2ccc(OC)cc2)nc2ccccc21	15	-6	96*	2	10	25
COc1cccc(/C=C/C(=O)c2ccc[nH]2)c1	7	3	100*	1	3	32
CCC(CC)c1nnc(NC(=O)c2ccc3ccccc3n2)s1	10	-5	78*	1	8	25
CCS(=O)(=O)N1CCCC(C(=O)N2CCc3ccccc3C2)C1 (stereo not given)	12	1	-7	2	11	15
Cc1ccc(/C=N/NC(=O)c2ccc3nc[nH]c3c2)o1	128*	·	·	·	·	·
CCn1nnnc1NC(=O)c1cc(Cl)c(OC)c(Cl)c1	13	6	-1	1	6	13
COCCNC(=O)C(OC(=O)c1cc2oc(C)cc2n1C)C(C)C (stereo not given)	38	-5	40	0	1	12
CCCCC(O)CN1CCC(c2ccccc2)CC1 (stereo not given)	7	3	93*	0	0	40
CCN1CCN(c2cc(C)c3cc(NC(=S)N4CCOCC4)ccc3n2)CC1	11	-1	22	1	4	17
COc1ccc(-c2nnc(NC(=O)C3=COCCO3)o2)cc1	6	-5	30	0	0	8
C=CCOc1ccc(CNC(C)(C)CO)cc1OCC	17	-6	-3	0	0	10
Oc1ccc(Cl)cc1-c1cc(-c2cccc(Br)c2)n[nH]1	7	-4	99*	0	1	4
CN1CCN(C(c2cccnc2)c2ccc3cccnc3c2O)CC1 (stereo not given)	13	2	33	-4	-4	22
COC(=O)C1=C(C)N(c2ccc(S(N)(=O)=O)cc2)C(=O)C1	24	-8	-1	1	26	29
CCN(CC)CCN(Cc1cc2cccc(C)c2[nH]c1=O)C(=S)Nc1ccccc1	10	0	41	0	-1	19

From PubChem
